Experimental data gathered from unrelated publications.
Target: Tyrosine-protein kinase Mer (MERTK, Homo sapiens, UniProt Q12866)
One construct used (Q12866 21-999): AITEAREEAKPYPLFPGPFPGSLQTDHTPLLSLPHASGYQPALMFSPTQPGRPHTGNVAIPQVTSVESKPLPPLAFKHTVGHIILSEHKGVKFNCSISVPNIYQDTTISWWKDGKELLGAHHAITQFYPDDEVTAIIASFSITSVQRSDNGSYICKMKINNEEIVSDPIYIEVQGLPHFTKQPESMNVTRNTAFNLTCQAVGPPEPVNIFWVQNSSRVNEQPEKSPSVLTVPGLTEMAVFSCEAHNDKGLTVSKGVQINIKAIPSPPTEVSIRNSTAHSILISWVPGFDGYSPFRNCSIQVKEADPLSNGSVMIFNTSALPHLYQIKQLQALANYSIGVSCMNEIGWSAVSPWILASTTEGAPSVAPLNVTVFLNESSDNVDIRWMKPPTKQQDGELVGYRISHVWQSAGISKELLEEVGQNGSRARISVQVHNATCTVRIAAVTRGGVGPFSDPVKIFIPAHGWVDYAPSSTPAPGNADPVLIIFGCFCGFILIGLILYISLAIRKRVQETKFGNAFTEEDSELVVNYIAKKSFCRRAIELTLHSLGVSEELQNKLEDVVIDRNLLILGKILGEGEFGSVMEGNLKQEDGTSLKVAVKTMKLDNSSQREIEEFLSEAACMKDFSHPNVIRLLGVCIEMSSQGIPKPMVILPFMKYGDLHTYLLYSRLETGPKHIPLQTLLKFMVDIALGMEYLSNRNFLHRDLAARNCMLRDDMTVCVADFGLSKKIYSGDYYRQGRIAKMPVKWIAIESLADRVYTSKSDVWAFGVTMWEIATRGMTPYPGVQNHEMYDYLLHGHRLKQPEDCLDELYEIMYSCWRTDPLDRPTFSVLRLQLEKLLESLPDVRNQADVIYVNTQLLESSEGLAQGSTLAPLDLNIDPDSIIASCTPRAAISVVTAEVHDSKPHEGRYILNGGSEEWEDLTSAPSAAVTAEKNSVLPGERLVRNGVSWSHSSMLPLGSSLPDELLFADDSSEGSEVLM

COc1ncc2cc3ccccc3nc2c1C#N  remaining binding (cell-free assay, competition with immobilised ligand; 5 µM): 100%
COc1cnc(Nc2cccc(S(N)(=O)=O)c2)nc1N1CCN(c2ccccc2)C(=O)C1  remaining binding (binding, competition with immobilised ligand; 1 µM): 94%
CCC(=O)N[C@H]1CC[C@@H](C(=O)N(C)c2ccc(-c3nc4ccccc4o3)cc2)C1  remaining binding (cell-free assay, competition with immobilised ligand; 1 µM): 100%
Cc1cnc(Nc2ccc(C(=O)N3CCC(N4CCCC4)CC3)cc2)nc1-c1cc2ccccc2s1  remaining binding (binding, competition with immobilised ligand; 1 µM): 0.7%
FC(F)(F)Oc1cccc(-c2cnc3ccc(-c4ccncc4)nn23)c1  remaining binding (cell-free assay, competition with immobilised ligand; 5 µM): 100%
C[C@@H]1CCN(c2nccc(-c3cnn4ncccc34)n2)C1  remaining binding (binding; 1 µM): 100%
CCCOc1ccc([C@@H]2[C@@H](C(=O)O)[C@H](c3ccc4c(c3)OCO4)CN2CC(=O)Nc2c(CC)cccc2CC)cc1  remaining binding (cell-free assay, competition with immobilised ligand; 1 µM): 97%
COc1ccnn2ncc(-c3ccnc(N(C)C)n3)c12  remaining binding (binding; 1 µM): 99%
CS(=O)(=O)N1CCCC(NC(=O)[C@H](CCC2CCCCC2)NC(=O)c2ccc(CNc3ncnc4c3nnn4-c3ccccc3)cc2)C1 (stereo partly drawn)  remaining binding (cell-free assay, competition with immobilised ligand; 0.1 µM): 91%
CN(C)c1nccc(-c2cnn3ncccc23)n1  remaining binding (binding; 1 µM): 87%
CC(=O)N1CCC(c2ccc(C(=O)NC(=N)N)cc2C(F)(F)F)CC1  remaining binding (cell-free assay, competition with immobilised ligand; 1 µM): 81%
c1cncc(-c2cccc(Nc3nccc(NC4CCCCC4)n3)c2)c1  remaining binding (binding, competition with immobilised ligand; 10 µM): 4.6%
O=C(c1ccc(Nc2ncc(Cl)c(-c3ccc(Cl)s3)n2)cc1)N1CCC(N2CCCC2)CC1  remaining binding (binding, competition with immobilised ligand; 1 µM): 4.3%
CN(C)c1nccc(-c2cnc3ncccn23)n1  remaining binding (binding; 1 µM): 82%
O=C(c1ccc(Nc2nccc(-c3cc4ccccc4s3)n2)cc1)N1CCC(N2CCCC2)CC1  remaining binding (binding, competition with immobilised ligand; 1 µM): 42%
O=C(NCC1CCOCC1)c1n[nH]cc1NC(=O)c1c(F)cccc1F  remaining binding (binding, competition with immobilised ligand; 1 µM): 98%
Cc1cnn2ncc(-c3ccnc(N(C)C)n3)c2c1  remaining binding (binding; 1 µM): 100%
O=S(=O)(NC1CCC(c2cc(F)ccc2F)(S(=O)(=O)c2ccc(Cl)cc2)CC1)C(F)(F)F (stereo not drawn)  remaining binding (cell-free assay, competition with immobilised ligand; 1 µM): 99%
CN(CCCC(F)(F)F)c1nccc(-c2cnn3ncccc23)n1  remaining binding (binding; 1 µM): 100%
COc1cnc(Nc2cccc(S(N)(=O)=O)c2)nc1N1CCN(c2ccccc2)CC1  remaining binding (binding, competition with immobilised ligand; 1 µM): 65%
CN(C)c1ncnc(-c2ccc3nc(Nc4cc(CN5CCN(C(=O)CC(F)(F)F)CC5)ccn4)[nH]c3c2)c1Cl  remaining binding (cell-free assay, competition with immobilised ligand; 1 µM): 87%
